Paper PMC5575737 (Bioorganic & medicinal chemistry letters, 2017)

Experiments:
[1] = test system: nine NSCLC lines; assay: NCI-60 one-dose assay, average; format: cell-based, human; details: average over the NSCLC lines tested; single dose 10 μM
In short: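 The NCI DTP ran the NCI-60 one-dose screen. Cells were plated at densities matched to doubling rate and incubated overnight, then exposed to 10 μM test compound for […]. Growth percentage came from protein density at the end versus the start of exposure. Values were averaged across the nine NSCLC lines.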

[2] = Solubility in water, water/DMSO and 2-HPβCD solutions; format: physicochemical; details: for behaviour on addition of water to the DMSO solution: final 1% DMSO in water
[3] = test system: four NSCLC lines (NCI-H460, NCI-H1975, A549, HCC827); assay: MTT cell viability assay, all four lines; format: cell-based; details: 72 h, read-out: IC50 values, range over four NSCLC lines
In short: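 Cells were exposed for 72 h, then viability was read by MTT. Test compound was dissolved in DMSO and diluted with water to 1% DMSO, giving at most 0.032% DMSO final in medium. A parallel run used stock in 10% (w/v) 2-HPβCD (≤0.008% final), with 0.008% 2-HPβCD vehicle controls. Cisplatin was dissolved in water. IC50 was the concentration giving 50% loss of viability versus control cells.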

[4] = test system: DNA; assay: DNA interaction: viscosity and fluorescent intercalator displacement assays; format: binding
[5] = test system: H460 cells; assay: JC-1 mitochondrial membrane potential assay; format: cell-based
[6] = test system: C57BL/6 mice; assay: Preliminary in vivo toxicity study
[7] = test system: H460 cells; assay: Annexin V apoptosis assay; format: cell-based
In short: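 H460 cells in 6-well plates were treated with the test compound in 10% (w/v) 2-HPβCD aqueous solution or in DMSO. Controls were 2-HPβCD vehicle and cisplatin. Cells were stained with Annexin V-FITC plus propidium iodide and imaged by fluorescence microscopy (20× objective) at 12, 14, 17 and 20 h. Read-outs were green versus green+red fluorescence and membrane blebbing.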

[8] = test system: H460 cells; details: cited from earlier work
[9] = test system: NCI-H522; assay: NCI-60 five-dose assay; format: cell-based, human
In short: (§1)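 The NCI DTP ran the NCI-60 five-dose screen. Cells were exposed to the test compound at 10 nM, 100 nM, 1 μM, 10 μM and 100 μM. Read-outs were growth inhibition by 50% (GI50), total growth inhibition (TGI) and 50% lethal concentration (LC50), each relative to control cells.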

[10] = test system: NCI-H226; assay: NCI-60 five-dose assay; format: cell-based, human
In short: as §1

[11] = test system: HOP-62; assay: NCI-60 five-dose assay; format: cell-based, human
In short: as §1

[12] = test system: NCI-H460; assay: NCI-60 five-dose assay; format: cell-based, human
In short: as §1

[13] = test system: HOP-92; assay: NCI-60 five-dose assay; format: cell-based, human
In short: as §1

[14] = test system: EKVZ; assay: NCI-60 five-dose assay; format: cell-based, human
In short: as §1

[15] = test system: A549/ATCC; assay: NCI-60 five-dose assay; format: cell-based, human
In short: as §1

With CCc1n(Cc2ccc3ccccc3c2)cc[n+]1Cc1ccc2ccccc2c1.[Br-] [Compound 2] the “Growth % Average” value [1] was 4.18%, the “behaviour on addition of water to the DMSO solution” value (“behaviour on addition of water” below) [2] was “remained soluble” and the IC50 [3] was 0.66 to 3.5 µM. For the same compound, the “interaction with DNA” value [4] was “little to no interaction with DNA”, the “red fluorescence (J-aggregates, intact MMP)” value (“red fluorescence” below) ([5]; 20 μM, 1 hour versus 15 minutes) was “apparent decrease in intensity” and the “red fluorescence” value ([5]; 40 μM, 30 minutes) was “minimal red fluorescence”. For the same compound, the “red fluorescence” value ([5]; 40 μM, 1 hour and 2.5 hours) was “minimal red fluorescence”, the “clinical observation the day after the second injection” value ([6]; 15 mg/kg IP on day fourteen, two surviving mice) was “both animals were sacrificed due to lethargic movement” and the “body weight after first injection” value ([6]; 20 mg/kg IP) was “sharp decrease in weight”. For the same compound, the mortality ([6]; 20 mg/kg IP on day zero in 20% 2-HPβCD, day two) was “one mouse from the experimental group was found deceased”, the overall toxicity ([6]; 20 mg/kg then 15 mg/kg IP) was “quite toxic at the doses administered” and the average weight loss ([6]; after second injection, 15 mg/kg IP on day fourteen) was “around 6%”. For the same compound, the “time at which strong green fluorescence (Annexin V-FITC) was observed” value ([7]; 40 μM, water/DMSO solution) was 1 h, the “time of treatment at which blebbing occurs” value ([7]; 2-HPβCD vehicle) was 14 h and the “mode of cell death” value ([7]; DMSO or 2-HPβCD vehicle, two independent trials) was “causes apoptosis”. For the same compound, the “time of treatment at which blebbing occurs” value ([7]; DMSO vehicle) was 3 h.
For CCCc1n(Cc2ccc3ccccc3c2)cc[n+]1Cc1ccc2ccccc2c1.[Br-] [Compound 3], the “Growth % Average” value [1] was 2.33%, the “behaviour on addition of water” value [2] was “remained soluble” and the IC50 [3] was 0.66 to 3.5 µM.
For CC(C)c1n(Cc2ccc3ccccc3c2)cc[n+]1Cc1ccc2ccccc2c1.[Br-] [Compound 5], the “solubility in 2-HPβCD solution” value ([2]; 10% 2-HPβCD by weight in water) was “mostly soluble”, the “behaviour on addition of water” value [2] was “remained soluble” and the IC50 [3] was 0.66 to 3.5 µM.
For Clc1c(Cl)[n+](Cc2ccc3ccccc3c2)cn1Cc1ccc2ccccc2c1.[Br-] [IS23, 4,5-dichloro-1,3-bis(naphthalen-2-ylmethyl)imidazolium bromide], the “time of morphological changes (cell shrinkage, rounding, detachment)” value [8] is listed as “within the first hour”.
With CCCCc1n(Cc2ccc3ccccc3c2)cc[n+]1Cc1ccc2ccccc2c1.[Br-] [Compound 4] the TGI [9] was 1.89 µM, the GI50 ([9]; Homo sapiens) was 0.491 µM and the “Growth % Average” value [1] was −1.36%. For the same compound, the TGI [10] was 2.93 µM, the GI50 ([10]; Homo sapiens) was 1.35 µM and the “behaviour on addition of water” value [2] was “slight precipitation”. The TGI [11] was 2.75 µM, the GI50 ([11]; Homo sapiens) was 1.29 µM and the IC50 [3] was 0.66 to 3.5 µM. For the same compound, the TGI [12] was 2.82 µM, the GI50 ([12]; Homo sapiens) was 1.25 µM and the TGI [13] was 2.35 µM. It also gave a GI50 ([13]; Homo sapiens) of 0.844 µM, a TGI ([14]; EKVZ) of 3.47 µM and a GI50 ([14]; Homo sapiens) of 1.35 µM. The TGI ([15]; A549/ATCC) was 3.24 µM and the GI50 ([15]; Homo sapiens, A549) was 1.67 µM.
With N#CC(C#N)=NNc1cccc(Cl)c1 [CCCP, carbonylcyanide m-chlorophenylhydrazone, reference compound] the “mitochondrial potential versus media control cells” value ([5]; positive control) was “mitochondria potential was decreased”.
In the case of Cc1n(Cc2ccc3ccccc3c2)cc[n+]1Cc1ccc2ccccc2c1.[Br-] [Compound 1], the “Growth % Average” value [1] is reported as 21.19%, the “behaviour on addition of water” value [2] is reported as “slight precipitation” and the IC50 [3] is reported as 0.66 to 3.5 µM.
